# PAD4 inh = blocks human protein arginine deiminase 4; Q9UM07; recombinant PAD4, RCA probe fluorescence polarization; inhibition, % at 6.36 µM; 330,000 compounds, 0.41% hits; AID 485272;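 active = percent inhibition above a cutoff equal to the mean of all tested compounds plus 3 SD, cut at about 15% in these data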;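 also: 0% = PAD4 with RCA probe and DMSO and 100% = probe without PAD4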
# PP5 primary = PP5 (human) phosphatase inhibition; AID 1987; 320,000 compounds, 0.18% hits; purified PP5c, OMFP substrate fluorescence; P53041; inhibition, % at 6.7 µM;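 active = inhibition above the campaign's mean inhibition across all tested compounds plus 3 SD, cut at about 9.5% in these data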;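 also: 0% = DMSO only and 100% = 100 µM cantharidin control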
# UCH37 DUB inh = inhibitors of human deubiquitinating enzyme UCH37 | Q9Y5K5 | purified proteasome/UCH37, Ub-AMC cleavage fluorescence | inhibition, % (no concentration beside the values) | 330,000 compounds, 0.33% hits | AID 588478;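 active = mean inhibition over replicate wells above about 20%, limit read from the data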;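 also: 0% = compound-free wells with enzyme and 100% = wells lacking proteasome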
# Target sequence (Q9Y5K5 whole entry, looked up): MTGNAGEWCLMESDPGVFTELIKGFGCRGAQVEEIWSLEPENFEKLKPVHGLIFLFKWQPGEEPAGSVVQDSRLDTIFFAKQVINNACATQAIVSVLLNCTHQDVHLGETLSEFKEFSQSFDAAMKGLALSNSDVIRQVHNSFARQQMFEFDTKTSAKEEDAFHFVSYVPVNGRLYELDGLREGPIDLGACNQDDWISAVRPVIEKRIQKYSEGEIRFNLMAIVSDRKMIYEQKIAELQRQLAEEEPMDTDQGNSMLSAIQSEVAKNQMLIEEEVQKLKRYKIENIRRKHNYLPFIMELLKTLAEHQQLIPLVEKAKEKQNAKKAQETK
#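 Reagent: Ub-AMC substrate; assay system: Proteasome-associated human UCH37 deubiquitinase; controls: no-proteasome and no-compound wells; read-out: % inhibition of Ub-AMC cleavage fluorescence; timing: 30 min preincubation with enzyme, 25 min cleavage at room temperature; signal: AMC fluorescence from Ub-AMC cleavage, excitation 355 nm, emission 460 nm; buffer or medium: Tris-HCl pH 7.4 plus ovalbumin, ATP-MgCl2, DTT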
# Apaf-1 inh = inhibitors of human Apaf-1 apoptosome | O14727 | 330,000 compounds, 0.71% hits | reconstituted apoptosome caspase-3 activity, DEVD-Rh110 fluorescence | inhibition, % at 20 µM; active = inhibition of at least 40% at 20 µM;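 also: plate controls were DMSO wells for no effect and DEVD-CHO caspase inhibitor wells for full effect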
#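 Material: cell-free apoptosome with Apaf-1, procaspase-3 and caspase-9; Buffer or medium: Hepes pH 7.5 with detergent and BSA; Reagent: cytochrome c trigger plus (Z-DEVD)2-Rh110 caspase-3 substrate; Times: compound with Apaf-1, dATP, procaspase-3 30 min, then 50 min reaction, room temperature; Technique: Rh110 fluorescence intensity.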
# GSTO1 inh = GSTO1 inhibition, counter-screen for RBBP9 inhibitors. 300,000 compounds, 1.1% hits. P78417. AID 1974. inhibition, % at 5.96 µM. recombinant GSTO1, activity-based probe fluorescence polarization;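 active = inhibition above the campaign mean inhibition plus 3 SD, cut at about 35% in these data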;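 also: 0% = GSTO1-1 with DMSO and 100% = wells lacking GSTO1-1 enzyme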
# Target sequence (P78417 whole entry, looked up): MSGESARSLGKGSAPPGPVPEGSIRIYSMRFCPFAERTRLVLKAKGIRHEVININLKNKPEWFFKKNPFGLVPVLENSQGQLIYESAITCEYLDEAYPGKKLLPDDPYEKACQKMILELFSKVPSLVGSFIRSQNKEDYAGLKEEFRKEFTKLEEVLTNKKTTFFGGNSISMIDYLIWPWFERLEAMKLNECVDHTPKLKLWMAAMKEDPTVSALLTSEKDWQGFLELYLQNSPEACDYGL
# Fh CTSL1 inh = counter-screen for PFM18AAP inhibitors: inhibitors of F. hepatica cathepsin L1; recombinant F. hepatica cathepsin L1, Z-Leu-Arg-MCA fluorescence; inhibition, % at 5.96 µM; 300,000 compounds, 0.49% hits; AID 1906;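 active = inhibition above the mean of all tested compounds plus 3 SD, set per screening campaign, cut at about 17% in these data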;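 also: 0% = plate median of test compound wells and 100% = 1 µM Z-Phe-Ala-diazomethylketone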
# GSTO1 confirm = confirmation of human GSTO1 inhibitors. inhibition, % at 5.96 µM. 2,400 compounds, 54% hits. recombinant GSTO1, probe fluorescence polarization. AID 2176. shares compounds with GSTO1 inh;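 active = inhibition above the primary screen's cutoff, its mean inhibition plus 3 SD, cut at about 35% in these data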;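 also: loss of polarization as inhibitors block binding of rhodamine sulfonate ester activity probe; 0% = GSTO1 with DMSO and 100% = wells lacking GSTO1 enzyme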
# PP5 inh confirm = PP5 (human) inhibition, confirmation. Purified PP5, fluorogenic phosphatase substrate, fluorescence. shares compounds with PP5 primary. inhibition, % at 6.7 µM. 460 compounds, 22% hits. AID 2331; in the data active = inhibition above about 9.5%
# PP1 inh counter = PP1 phosphatase inhibition, counter-screen for PP5 inhibitors | shares compounds with PP5 primary | PP1 enzyme, fluorescent phosphatase substrate | inhibition, % at 6.7 µM | 460 compounds, 4% hits | AID 2355; in the data active = inhibition above about 16%
# PAD4 FP conf = confirmation of human PAD4 inhibitors; shares compounds with PAD4 inh; recombinant PAD4, RCA probe fluorescence polarization; inhibition, % at 6.36 µM; 1,200 compounds, 28% hits; AID 488796;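 active = mean inhibition across replicates above the hit cutoff set by the earlier primary screen, cut at about 15% in these data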;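 also: inhibitors block active-site labeling by the probe so polarization falls; 0% = PAD4 with probe and DMSO and 100% = probe without PAD4 enzyme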
# Apaf-1 inh conf = confirmation of Apaf-1 inhibitors | reconstituted apoptosome, caspase-3 DEVD-Rh110 fluorescence | shares compounds with Apaf-1 inh | 1,800 compounds, 25% hits | inhibition, % at 20 µM | AID 504614;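 active = mean inhibition of at least 40% at 20 µM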;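 also: plate controls were DMSO wells for no effect and DEVD-CHO caspase inhibitor control wells for full effect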
# Rh110 quench = interferes with Rh110 fluorescence, flagging false Apaf-1 inhibitors | 1,800 tested, under 10 active | activation (fluorescence interference), % at 20 µM | AID 504615 | Rh110 fluorescence interference, quenched caspase reaction | shares compounds with Apaf-1 inh;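 active = signal rise of 40% or more at 20 µM, treated as a fluorescence artifact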
# Fluor interf inh = Apaf-1 inhibitor counter-screen fluorescence artifact; fluorescence interference counterscreen, Apaf-1 assay format; 460 tested, under 10 active; IC50, µM; shares compounds with Apaf-1 inh; AID 588538; call rule not given here
# UCH37 reconfirm = confirmation of human UCH37 deubiquitinating enzyme inhibitors. shares compounds with UCH37 DUB inh. Proteasome-bound UCH37, Ub-AMC cleavage fluorescence. inhibition, % at 20 µM. 480 compounds, 27% hits. AID 624100;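 active = average inhibition over replicates above about 50%, so the earlier screening hit is confirmed, limit read from the data; inactive = the rest, counted as false positives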;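 also: based on cleavage rate fitted by regression over a 30 min kinetic read; 0% = proteasome plus Ub-AMC and 100% = Ub-AMC without proteasome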
# Numbers without * were called inactive; i = inactive; nt = no result shown; ! = repeats disagree. This is a sample that favours compounds with a hit; in the whole collection about 2% have one here.
SMILES,PAD4 inh,PP5 primary,UCH37 DUB inh,Apaf-1 inh,GSTO1 inh,Fh CTSL1 inh,GSTO1 confirm,UCH37 reconfirm,others
O=C1N/C(=C\c2ccc(O)cc2)C(=O)c2ccccc21,30*,2,87*,97*,75*,108*,79*,nt,PAD4 FP conf=-3;Apaf-1 inh conf=74*;Rh110 quench=0;Fluor interf inh=>100
COc1cccc(C=NNc2nc(N3CCCC3)nc(N3CCCC3)n2)c1O,nt,nt,1,nt,nt,nt,nt,nt,
COC(=O)CCC(=O)OC1(C)C(=O)C2=CN(CC3CC3)C(c3ccc(OC)cc3)=CC2=C(Br)C1=O (configuration not stated),-3,7,4,66*,51*,0,36*,nt,Apaf-1 inh conf=64*;Rh110 quench=6;Fluor interf inh=>100
Cn1nc(-c2ccccn2)nc2c(=O)n(C)c(=O)nc1-2,74*,17*,97*,98*,97*,114*,92*,100*,PAD4 FP conf=67*;Apaf-1 inh conf=100*;Rh110 quench=-1;Fluor interf inh=>100
CN(C)C=Nc1ncc(-c2ncc(C(F)(F)F)cc2Cl)cn1,nt,nt,i,nt,nt,nt,nt,nt,
Cc1ccccc1-c1cc(C(=O)NCc2ccc(OC(F)(F)F)cc2)nn1CC1CC(c2cccc([N+](=O)[O-])c2)=NO1 (configuration not stated),3,nt,2,16,nt,nt,nt,nt,
Cc1[nH]n(-c2ccccc2)c(=O)c1C(C[N+](=O)[O-])c1ccccc1Cl (configuration not stated),-15,5,30*,79*,43*,-5,16,1,Apaf-1 inh conf=38;Rh110 quench=10
COC(=O)c1ccccc1NC1=C/C(=N\S(=O)(=O)c2cccs2)c2ccccc2C1=O,38*,7,30*,92*,79*,52*,84*,55*!,PAD4 FP conf=35*;Apaf-1 inh conf=94*;Rh110 quench=14;Fluor interf inh=>100
CCOc1ccc(C(=O)NN=C(C)C2C(=O)c3ccccc3C2=O)cc1,nt,nt,7,nt,nt,nt,nt,nt,
CC(=O)Nc1ccc(S(=O)(=O)/N=C2\C(=O)c3ccccc3C([O-])=C2n2cc[n+](-c3ccccn3)c2)cc1,32*,1,57*,84*,77*,31*,82*,58*,PAD4 FP conf=2;Apaf-1 inh conf=76*;Rh110 quench=3;Fluor interf inh=>100
Cc1c(NC(=O)C(C)OC(=O)c2ccc([N+](=O)[O-])s2)c(=O)n(-c2ccccc2)n1C (configuration not stated),-10,0,77*,24,44*,28*,13,27,
CCCCNC(=O)CC1Nc2ccccc2NC1=O (configuration not stated),-5,0,-15,3,0,8,nt,nt,
COc1ccc(C=NNC(=O)Cn2cnc3ccccc3c2=O)cc1,nt,nt,3,nt,nt,nt,nt,nt,
O=C(Nc1ccccc1)c1ccc(CN2CCc3ccccc3C2)cc1,-3,0,0,7,-7,3,nt,nt,
Cc1ccc(S(=O)(=O)/N=C2/NC(=O)/C(=C/c3cc([N+](=O)[O-])ccc3O)S2)cc1,1,1,nt,15,-111,3,nt,nt,
CSc1ccc(C=NNc2nc(C)cc(=O)[nH]2)cc1,nt,nt,8,nt,nt,nt,nt,nt,
COC(=O)C1=C(C)N(Cc2ccc(C)cc2)C(=O)/C1=C\c1ccc(O)c(OC)c1,-6,0,4,5,34,2,nt,nt,

# Bioassay records (PubChem BioAssay)
